Legend:
Alpha glucosidase = Alpha glucosidase (Homo sapiens, UniProt O43451+P10253+P14410+Q2M2H8); assay: Inhibition of alpha-glucosidase (unknown origin); format: protein assay
Alpha amylase = molecular target: T1, Alpha amylase (Homo sapiens, UniProt P0DUB6); assay: Inhibition of alpha-amylase (unknown origin) using starch as substrate preincubated for 10 mins followed by substrate addition and measured after 10 mins by dinitrosalicylic acid reagent based assay
T1 sequence (P0DUB6 whole entry): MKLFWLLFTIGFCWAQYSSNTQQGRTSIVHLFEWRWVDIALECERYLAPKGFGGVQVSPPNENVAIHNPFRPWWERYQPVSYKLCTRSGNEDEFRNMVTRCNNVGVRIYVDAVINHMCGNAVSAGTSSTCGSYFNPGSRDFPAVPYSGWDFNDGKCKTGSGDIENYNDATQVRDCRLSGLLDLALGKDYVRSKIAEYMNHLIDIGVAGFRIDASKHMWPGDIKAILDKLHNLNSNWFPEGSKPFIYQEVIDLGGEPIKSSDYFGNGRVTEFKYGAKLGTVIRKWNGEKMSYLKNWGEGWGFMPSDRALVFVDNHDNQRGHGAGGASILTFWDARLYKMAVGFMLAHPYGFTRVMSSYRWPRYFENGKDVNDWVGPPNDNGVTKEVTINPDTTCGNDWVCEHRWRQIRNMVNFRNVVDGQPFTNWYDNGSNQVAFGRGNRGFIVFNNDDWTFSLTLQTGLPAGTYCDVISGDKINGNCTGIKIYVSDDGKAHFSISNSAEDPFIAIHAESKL

[1] = test system: COc1ccc(C(=O)n2nnc3ccccc32)cc1; assay: (§1) Competitive inhibition of alpha-amylase (unknown origin) assessed as substrate Vmax using p-nitrophenyl-R-D-maltoside as substrate incubated for 30 mins by ELISA-based Lineweaver-burk plot analysis; conditions: Homo sapiens
In short: (§2)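 Kinetics: inhibitor at 0.0625, 0.125, 0.3 and 0.4 mM crossed with p-nitrophenyl-R-D-maltoside at 0.1, 0.2, 0.4, 0.8 and 1.0 mM. Enzyme dissolved in deionized water, 0.2 mg/mL per well. PIPES buffer, pH 7.0, 30 min at 25 °C. Absorbance read on a plate reader. Vmax, Km, AICc and R² obtained by enzyme-kinetic graph fitting.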

[2] = test system: O=C(c1ccc(F)cc1)n1nnc2ccccc21; assay: as §1; conditions: Homo sapiens; in short: as §2
[3] = test system: O=C(Cn1nnc2ccccc21)c1ccc(Cl)cc1; assay: as §1; conditions: Homo sapiens; in short: as §2
[4] = test system: O=C(Cn1nnc2ccccc21)c1cccc(Br)c1; assay: as §1; conditions: Homo sapiens; in short: as §2
[5] = test system: Cc1cc2nnn(CC(=O)c3ccc(Cl)c(Cl)c3)c2cc1C; assay: as §1; conditions: Homo sapiens; in short: as §2
[6] = test system: O=C(c1ccc([N+](=O)[O-])cc1)n1nnc2ccccc21; assay: as §1; conditions: Homo sapiens; in short: as §2
[7] = test system: Cc1cc2nnn(CC(=O)c3ccc(Cl)cc3)c2cc1C; assay: as §1; conditions: Homo sapiens; in short: as §2
[8] = test system: O=C(c1cccc(Cl)c1)n1nnc2cc(Cl)c(Cl)cc21; assay: as §1; conditions: Homo sapiens; in short: as §2
[9] = test system: COc1ccc(C(=O)Cn2nnc3cc(C)c(C)cc32)cc1; assay: as §1; conditions: Homo sapiens; in short: as §2
[10] = test system: COc1ccc(C(=O)n2nnc3ccccc32)cc1; assay: (§3) Competitive inhibition of alpha-amylase (unknown origin) assessed as substrate Km using p-nitrophenyl-R-D-maltoside as substrate incubated for 30 mins by ELISA-based Lineweaver-burk plot analysis; conditions: Homo sapiens; in short: as §2
[11] = test system: O=C(c1ccc(F)cc1)n1nnc2ccccc21; assay: as §3; conditions: Homo sapiens; in short: as §2
[12] = test system: O=C(Cn1nnc2ccccc21)c1ccc(Cl)cc1; assay: as §3; conditions: Homo sapiens; in short: as §2
[13] = test system: O=C(Cn1nnc2ccccc21)c1cccc(Br)c1; assay: as §3; conditions: Homo sapiens; in short: as §2
[14] = test system: Cc1cc2nnn(CC(=O)c3ccc(Cl)c(Cl)c3)c2cc1C; assay: as §3; conditions: Homo sapiens; in short: as §2
[15] = test system: O=C(c1ccc([N+](=O)[O-])cc1)n1nnc2ccccc21; assay: as §3; conditions: Homo sapiens; in short: as §2
[16] = test system: Cc1cc2nnn(CC(=O)c3ccc(Cl)cc3)c2cc1C; assay: as §3; conditions: Homo sapiens; in short: as §2
[17] = test system: O=C(c1cccc(Cl)c1)n1nnc2cc(Cl)c(Cl)cc21; assay: as §3; conditions: Homo sapiens; in short: as §2
[18] = test system: COc1ccc(C(=O)Cn2nnc3cc(C)c(C)cc32)cc1; assay: as §3; conditions: Homo sapiens; in short: as §2
[19] = test system: O=C(Cn1nnc2ccccc21)c1cccc([N+](=O)[O-])c1; assay: (§4) Non-competitive inhibition of alpha-glucosidase (unknown origin) assessed as substrate Km using p-nitrophenyl-R-D-maltoside as substrate incubated for 30 mins at 1 min interval by ELISA-based Lineweaver-burk plot analysis; format: protein assay; conditions: Homo sapiens
[20] = test system: O=C(c1ccc(Br)cc1)n1nnc2ccccc21; assay: as §4; format: protein assay; conditions: Homo sapiens
[21] = test system: Cc1cc2nnn(C(=O)c3ccccc3)c2cc1C; assay: as §4; format: protein assay; conditions: Homo sapiens
[22] = test system: CCCCOc1ccc(C(=O)n2nnc3ccccc32)cc1; assay: as §4; format: protein assay; conditions: Homo sapiens
[23] = test system: Cc1cc(C(=O)n2nnc3ccccc32)cc(C)c1C; assay: as §4; format: protein assay; conditions: Homo sapiens
[24] = test system: O=C(c1cccc(Cl)c1)n1nnc2cc(Cl)c(Cl)cc21; assay: as §4; format: protein assay; conditions: Homo sapiens
[25] = test system: Cc1ccc(C(=O)n2nnc3cc(Cl)c(Cl)cc32)cc1C; assay: as §4; format: protein assay; conditions: Homo sapiens
[26] = test system: O=C(Cn1nnc2ccccc21)c1ccccc1O; assay: as §4; format: protein assay; conditions: Homo sapiens
[27] = test system: COc1ccc(C(=O)Cn2nnc3cc(C)c(C)cc32)cc1; assay: as §4; format: protein assay; conditions: Homo sapiens
[28] = test system: O=C(Cn1nnc2ccccc21)c1cccc([N+](=O)[O-])c1; assay: (§5) Non-competitive inhibition of alpha-glucosidase (unknown origin) assessed as substrate Vmax using p-nitrophenyl-R-D-maltoside as substrate incubated for 30 mins at 1 min interval by ELISA-based Lineweaver-burk plot analysis; format: protein assay; conditions: Homo sapiens
[29] = test system: O=C(c1ccc(Br)cc1)n1nnc2ccccc21; assay: as §5; format: protein assay; conditions: Homo sapiens
[30] = test system: Cc1cc2nnn(C(=O)c3ccccc3)c2cc1C; assay: as §5; format: protein assay; conditions: Homo sapiens
[31] = test system: CCCCOc1ccc(C(=O)n2nnc3ccccc32)cc1; assay: as §5; format: protein assay; conditions: Homo sapiens
[32] = test system: Cc1cc(C(=O)n2nnc3ccccc32)cc(C)c1C; assay: as §5; format: protein assay; conditions: Homo sapiens
[33] = test system: O=C(c1cccc(Cl)c1)n1nnc2cc(Cl)c(Cl)cc21; assay: as §5; format: protein assay; conditions: Homo sapiens
[34] = test system: Cc1ccc(C(=O)n2nnc3cc(Cl)c(Cl)cc32)cc1C; assay: as §5; format: protein assay; conditions: Homo sapiens
[35] = test system: O=C(Cn1nnc2ccccc21)c1ccccc1O; assay: as §5; format: protein assay; conditions: Homo sapiens
[36] = test system: COc1ccc(C(=O)Cn2nnc3cc(C)c(C)cc32)cc1; assay: as §5; format: protein assay; conditions: Homo sapiens

Compound | IC50 (Alpha glucosidase) | IC50 (Alpha amylase) | other results
Cc1ccc(C(=O)Cn2nnc3ccccc32)cc1 | 4.78 µM | 4.56 µM | 
O=C(c1ccccc1)n1nnc2cc(Cl)c(Cl)cc21 | 3.7 µM | 3.66 µM | 
O=C(Cn1nnc2ccccc21)c1cccc([N+](=O)[O-])c1 | 4 µM | 4.02 µM | 
Cc1cc2nnn(CC(=O)c3ccc(Cl)cc3)c2cc1C | 2.21 µM | 2.12 µM | 
COc1ccc(C(=O)Cn2nnc3ccccc32)cc1 | 4.5 µM | 4.42 µM | 
Cc1cc2nnn(CC(=O)c3ccc(Cl)c(Cl)c3)c2cc1C | 2.04 µM | 2 µM | 
O=C(Cn1nnc2ccccc21)c1ccc(-c2ccccc2)cc1 | 4.98 µM | 4.92 µM | 
Nc1cc(C(=O)n2nnc3ccccc32)ccc1Cl | 4.32 µM | 4.28 µM | 
Cc1cc2nnn(C(=O)c3ccccc3)c2cc1C | 3.4 µM | 3.32 µM | 
O=C(Cn1nnc2ccccc21)c1ccccc1O | 4.87 µM | 4.9 µM | 
Cc1cc(C(=O)n2nnc3ccccc32)ccc1[N+](=O)[O-] | 4.1 µM | 4.08 µM | 
O=C(Cn1nnc2ccccc21)c1ccc(Cl)cc1 | 2.5 µM | 2.41 µM | 
Cc1cc2nnn(CC(=O)c3ccccc3O)c2cc1C | 3.3 µM | 3.21 µM | 
Alpha amylase (Homo sapiens) (from UniProt P0DUB6) |  |  | Vmax [1]: 554 µM/min; Vmax [2]: 522 µM/min; Vmax [3]: 527 µM/min; Vmax [4]: 512 µM/min; Vmax [5]: 593 µM/min; Vmax [6]: 512 µM/min; Vmax [7]: 514 µM/min; Vmax [8]: 514 µM/min; Vmax [9]: 505 µM/min; Km [10]: 210 µM; Km [11]: 190 µM; Km [12]: 200 µM; Km [13]: 210 µM; Km [14]: 240 µM; Km [15]: 200 µM; Km [16]: 180 µM; Km [17]: 200 µM; Km [18]: 200 µM
O=C(c1c(F)cccc1F)n1nnc2ccccc21 | 5.23 µM | 5 µM | 
O=C(Cn1nnc2ccccc21)c1cccc(Br)c1 | 4.41 µM | 4.35 µM | 
Cc1cc2nnn(CC(=O)c3ccccc3)c2cc1C | 3.41 µM | 3.53 µM | 
O=C(c1ccccc1)n1nnc2ccccc21 | 5.29 µM | 5.38 µM | 

Compound | IC50 (Alpha glucosidase) | IC50 (Alpha amylase) | other results
O=C(Cn1nnc2ccccc21)c1ccccc1 | 4.91 µM | 4.89 µM | 
O=C(Cn1nnc2ccccc21)c1cccc(Cl)c1Cl | 3.47 µM | 3.51 µM | 
O=C(c1ccc(Br)cc1)n1nnc2ccccc21 | 3.2 µM | 3.13 µM | 
O=C(c1ccc([N+](=O)[O-])cc1)n1nnc2ccccc21 | 2.97 µM | 2.92 µM | 
Cc1ccc(C(=O)n2nnc3ccccc32)cc1C | 4.8 µM | 4.73 µM | 
Cc1ccc(C(=O)n2nnc3cc(Cl)c(Cl)cc32)cc1C | 3.82 µM | 3.66 µM | 
Cc1cc(C(=O)n2nnc3ccccc32)cc(C)c1C | 4.23 µM | 4.12 µM | 
O=C(Cn1nnc2ccccc21)c1ccc(Br)cc1 | 2.79 to 4.41 µM | 2.76 to 4.35 µM | 
COc1ccc(C(=O)n2nnc3ccccc32)cc1 | 2.99 µM | 2.98 µM | 
COc1ccc(C(=O)Cn2nnc3cc(C)c(C)cc32)cc1 | 2.6 µM | 2.51 µM | 
Alpha glucosidase (Homo sapiens) (from UniProt O43451+P10253+P14410+Q2M2H8) |  |  | Km [19]: 260 µM; Km [20]: 200 µM; Km [21]: 200 µM; Km [22]: 240 µM; Km [23]: 200 µM; Km [24]: 250 µM; Km [25]: 240 µM; Km [26]: 250 µM; Km [27]: 210 µM; Vmax [28]: 618 µM/min; Vmax [29]: 612 µM/min; Vmax [30]: 602 µM/min; Vmax [31]: 621 µM/min; Vmax [32]: 612 µM/min; Vmax [33]: 620 µM/min; Vmax [34]: 620 µM/min; Vmax [35]: 601 µM/min; Vmax [36]: 620 µM/min
O=C(c1ccc(F)c(F)c1Cl)n1nnc2ccccc21 | 5.63 µM | 5.72 µM | 
CCCCOc1ccc(C(=O)n2nnc3ccccc32)cc1 | 5.6 µM | 5.4 µM | 
O=C(Cn1nnc2ccccc21)c1ccc(Cl)c(Cl)c1 | 3.9 µM | 3.89 µM | 
O=C(c1cccc(Cl)c1)n1nnc2cc(Cl)c(Cl)cc21 | 3 µM | 2.99 µM | 
O=C(c1ccc(F)cc1)n1nnc2ccccc21 | 2.82 µM | 2.8 µM | 
Cc1cccc(C(=O)n2nnc3ccccc32)c1 | 4.42 µM | 4.3 µM | 
COc1ccccc1C(=O)n1nnc2ccccc21 | 4.79 µM | 4.77 µM | 

Source: ChEMBL document CHEMBL4406845, “Synthesis of benzotriazoles derivatives and their dual potential as α-amylase and α-glucosidase inhibitors in vitro: Structure-activity relationship, molecular docking, and kinetic studies” (Eur J Med Chem, 2019)
